Assay outcomes: PubChem BioAssay, Broad Institute
AF4-AF9 inh = inhibitors of human MLL-AF4/AF9 interaction; P42568; AlphaScreen, biotin-AF4 peptide binding to FLAG-AF9; inhibition, % at 10 µM; 350,000 compounds, 0.47% hits; AID 651704;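 active means every replicate reaching a set inhibition limit, whatever the replicate mean, cut at about 25% in these data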;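 further: 0% = plate neutral control median and 100% = total signal loss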
Target sequence (P42568 whole entry, looked up): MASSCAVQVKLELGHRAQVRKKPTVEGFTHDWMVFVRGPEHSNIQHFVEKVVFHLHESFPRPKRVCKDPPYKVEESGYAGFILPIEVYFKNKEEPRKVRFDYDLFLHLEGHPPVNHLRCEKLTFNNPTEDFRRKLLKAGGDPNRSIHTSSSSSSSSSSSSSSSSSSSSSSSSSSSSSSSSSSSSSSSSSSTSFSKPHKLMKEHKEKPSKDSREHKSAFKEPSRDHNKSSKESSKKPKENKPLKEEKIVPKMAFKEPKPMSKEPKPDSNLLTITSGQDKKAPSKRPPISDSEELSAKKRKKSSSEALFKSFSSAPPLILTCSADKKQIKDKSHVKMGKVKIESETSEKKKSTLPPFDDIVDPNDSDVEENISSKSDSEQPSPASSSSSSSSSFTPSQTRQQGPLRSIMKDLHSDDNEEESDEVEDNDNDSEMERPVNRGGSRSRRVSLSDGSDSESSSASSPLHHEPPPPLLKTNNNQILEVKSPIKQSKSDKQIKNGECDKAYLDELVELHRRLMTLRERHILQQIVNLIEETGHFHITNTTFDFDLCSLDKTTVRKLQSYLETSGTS
E-selectin induc = E-selectin induction on HUVECs | P16581 | HUVEC E-selectin immunofluorescence imaging; normalized: neutral wells 0, TNF-alpha wells 100 | activation, % at 7.58 µM | 260,000 compounds, 0.37% hits;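 active means mean E-selectin-positive cell signal at least 10% of the positive control, reached in at least 60% of replicates, without over 20% cell loss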
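Material: HUVEC primary endothelial cells; Amount: 3,000 cells per well; Dosing: single concentration; Medium: EGM-2 growth medium on 0.1% gelatin-coated wells; Read-out basis: percent E-selectin-positive cells; Signal: immunofluorescence imaging; Control set: TNF-alpha, DMSO.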
GSIS activator = GLuc luminescence reporter in INS-1E cells, primary screen for activators of glucose-dependent secretion of insulin; INS-1E GLuc reporter insulin secretion, 2-3 h; activation, % at 16.6 µM; 370,000 compounds, 0.61% hits; AID 743287;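 active means lowest replicate activation of at least 40%, so every replicate reaches that level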;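 further: 0% = median of neutral control wells and 100% = median of IBMX positive control wells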
Ecoli rRNA inh = inhibitors of bacterial rRNA selective over humanized ribosomes. GFP signal change (wild-type ribosome), % (no concentration beside the values). E. coli WT GFP vs humanized-ribosome RFP mutants, fluorescence, 24 h; stronger effect = lower value; DMSO median 0, no signal -100. 350,000 compounds, 1.6% hits;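 active means significant combined selectivity score with lowered wild-type GFP, culture density cut under 30%, mutant RFP and density less affected; inactive means any of these conditions unmet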
RAD54 inh = blocks human RAD54 Holliday junction branch migration. AID 602329. Q92698. FAM/BHQ fluorescence. inhibition, % at 10.4 µM. 360,000 compounds, 0.14% hits;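 active means mean normalized replicate activity at least 40 and at least half of replicates scoring 40 or more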;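 further: 0% = median of neutral control wells and 100% = median of positive control wells; inhibitors cause a drop in the FAM fluorescence signal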
RAD52 inh = blocks human RAD52 DNA annealing; P43351; 360,000 compounds, 0.46% hits; AID 651710; recombinant RAD52 DNA annealing, FRET fluorescence; inhibition, % at 18.7 µM;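 active means every replicate showing at least 50% inhibition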
* marks the source's active call; other numbers are inactive results; ? = inconclusive; nt = no result given. Hits are enriched below; roughly 2.6% of the tested compounds scored in any of these assays.

SMILES | AF4-AF9 inh | E-selectin induc | GSIS activator | Ecoli rRNA inh | RAD54 inh | RAD52 inh
O=C(Nc1ccc([N+](=O)[O-])cc1)c1ccccc1F | -3.4 | nt | -5.1 | 11.0 | -2.3 | -3.6
Cc1ccc(OCCn2c(=S)[nH]c3c(N)ncnc32)cc1 | -0.6 | 0.3 | -10.0 | -37.2* | -1.9 | -31.3
CCN1CCN(Cc2ccc(NC(=O)c3ccc(C)c(NC(=O)c4ccc5n[nH]nc5c4)c3)cc2C(F)(F)F)CC1 | 0.7 | -0.2 | 9.7 | 0.1 | 0.8 | -10.7
C[C@H]1CN([C@@H](C)CO)C(=O)c2cccc(NC(=O)C3CC3)c2O[C@@H]1CN(C)Cc1ccncc1 | -4.5 | 0.0 | 13.4 | 2.8 | 0.7 | 14.5
O=c1oc(-c2cc3ccccc3o2)nc2sc3c(c12)CCCC3 | 3.5 | nt | 1.0 | -22.8* | -7.2 | -44.1
C[C@@H]1CCCCO[C@H](CN(C)C(=O)Nc2ccc(F)cc2)[C@@H](C)CN([C@H](C)CO)C(=O)c2cc(NC(=O)Nc3ccc4c(c3)OCO4)ccc2O1 | 1.0 | 0.0 | -9.3 | 1.3 | 12.2 | 22.2
COc1ccc(C)cc1NC(=O)NNC(=O)C1CCC(C(C)(C)C)CC1 (centres undefined) | -0.5 | 2.2 | -28.0 | -17.2* | -6.9 | -5.3
CCNc1nc(SCC(N)=O)nc2sc3c(c12)CCN(C)C3 | -0.9 | nt | 14.0 | 9.9 | 7.7 | 4.2
COc1ccc(OC)c(-c2nnc3n2N=C(c2ccc(OC)c(OC)c2)CS3)c1 | -0.8 | -0.1 | 80.4* | -18.9* | 5.4 | -15.1
O=C(CSc1nnc(-c2cccnc2)s1)Nc1ccnc2ccccc12 | nt | nt | -30.0 | nt | nt | nt
CCCCC1(CO)C(=O)N(c2ccccc2)N(c2ccccc2)C1=O | -0.4 | 0.1 | 1.1 | -0.4 | 0.3 | -19.5
COc1ccc(/C=N/Nc2cc(OC)ncn2)cc1 | 3.0 | -1.2 | 13.1 | 6.5 | nt | -15.1
O=C(NCc1nc(-c2ccc(C(F)(F)F)cc2)no1)Nc1cc(Cl)cc(Cl)c1 | 3.3 | nt | nt | -46.9* | nt | -2.5
O=C([C@H]1[C@H](CO)[C@H]2Cn3c(cccc3=O)[C@@H]1N2CC1CCCCC1)N1CCOCC1 | -2.0 | 0.1 | 5.5 | 0.9 | 4.2 | -2.2
O=C1c2ccccc2C(=O)N1CCN1CCCCC1 | nt | nt | 26.8 | nt | nt | nt
O=C(C[C@H]1C=C[C@H](NC(=O)c2cccnc2)[C@H](CO)O1)NCc1ccncn1 | -2.8 | -0.2 | 8.8 | 1.6 | nt | 19.4
O=[N+]([O-])c1cccc(-c2nc(-c3ccccc3)c(-c3cccs3)[nH]2)c1 | nt | nt | 48.3* | nt | 6.4 | nt
Cc1ccc2c(Cl)c(C)c(N3CCCC3)nc2n1 | -1.6 | -1.3 | 35.5 | -36.0* | 14.5 | 5.5
Cc1cccc(-c2ccc([C@H]3[C@H](CO)N4CCCCN(Cc5cncnc5)C[C@@H]34)cc2)c1 | 3.1 | 0.2 | 21.6 | -6.7 | -4.4 | 15.1
Cc1nnc(NC(=O)CSCc2ccccc2)s1 | 13.1 | -0.5 | nt | 4.4 | 6.8 | 14.4
O=C(/C=C/c1ccccc1[N+](=O)[O-])N1CCN(c2ccc(F)cc2)CC1 | 3.5 | nt | -1.5 | -30.1* | -0.2 | -7.8
CCCC(=O)Nc1ccc(N2CCN(S(C)(=O)=O)CC2)cc1 | nt | -0.9 | 52.5* | nt | nt | nt
O=C(CNC(=O)Cc1ccccc1)N=Nc1c(O)[nH]c2ccccc12 | 2.3 | nt | -3.2 | 3.3 | 2.2 | -17.7
COc1cc2c(cc1N)-c1ccc(N)cc1C2=O | 35.1* | 0.4 | nt | -21.5 | 26.1 | -8.8
COc1ccc(NC(=O)Nc2ccc3c(c2)C(=O)N([C@H](C)CO)C[C@@H](C)[C@H](CN(C)C(=O)C2CCCCC2)OCCCC[C@H](C)O3)cc1 | -5.4 | 0.4 | -15.6 | -1.6 | -3.1 | 4.5
SMILES | AF4-AF9 inh | E-selectin induc | GSIS activator | Ecoli rRNA inh | RAD54 inh | RAD52 inh
CC1(C(=O)NCc2cccc3ccccc23)CCN1Cc1ccc(OC(F)(F)F)cc1 (centres undefined) | -17.1 | -0.1 | 203.3* | -3.2 | -5.5 | -23.6
Cc1ccc(-c2ccc3c(c2)O[C@H](CN(C)C(=O)CN(C)C)[C@H](C)CN([C@H](C)CO)S3(=O)=O)cc1 | 6.8 | ? | 16.8 | 3.7 | 8.9 | 11.4
CCOc1ccc(C(=O)Nc2ccc3nc(N4CCN(CC)CC4)cc(C)c3c2)cc1 | 0.5 | nt | 12.7 | 3.7 | 5.3 | 11.0
Cn1cccc1/C=C1\SC(=S)N(NC(=O)c2ccccc2O)C1=O | 12.5 | -0.4 | 1.0 | -28.1* | nt | -59.7
O=C(N/N=C/c1ccc(Cl)cc1Cl)Nc1ccccc1 | nt | nt | 42.2* | nt | -4.1 | nt
O=[N+]([O-])c1ccccc1C(=Nc1ccccc1)c1c(O)cc(O)cc1O | 1.2 | 0.0 | nt | -21.2* | -16.5 | -8.6
C[C@@H]1CN([C@H](C)CO)S(=O)(=O)c2ccc(-c3cncnc3)cc2O[C@H]1CN(C)Cc1ccncc1 | 5.3 | -0.1 | 5.0 | -1.8 | -8.1 | 6.7
COc1ccccc1OCCOc1ccc(/C=C2/C(=N)N3OC(C)=CC3=NC2=O)cc1OC | nt | nt | 286.8* | nt | 9.2 | nt
CN(c1ccccc1)c1nc(N)c(C#N)c(CC#N)c1C#N | nt | -0.2 | 66.2* | nt | 10.8 | nt
O=S(=O)(Nc1ccc(-c2ccc3nncn3n2)cc1)c1ccccc1Cl | -35.7 | nt | 40.5* | 0.0 | nt | -7.5
O=[N+]([O-])c1ccc(N/N=C/c2ccccc2O)cc1 | 2.4 | nt | 22.6 | -18.6* | 1.6 | -9.6
CCCCn1c(=O)[nH]c(=O)c2c1nc(-c1ccc([N+](=O)[O-])cc1)n2CC | -0.4 | 2.7 | 190.8* | 6.6 | -12.4 | -17.6
COC(=O)CSc1ccc2nnc(-c3ccc(OC)c(OC)c3)n2n1 | 32.5* | 0.4 | 12.3 | 14.3 | 10.7 | -7.8
COC(=O)c1sc2nc(SCc3ccccc3C)n(N)c(=O)c2c1C | 0.1 | -0.9 | nt | 7.1 | nt | -7.1
C[C@H]1CN([C@@H](C)CO)C(=O)c2cc(-c3ccncc3)cnc2O[C@H]1CN(C)C(=O)Nc1ccc2c(c1)OCO2 | -2.8 | 0.0 | 7.3 | 2.7 | -5.7 | -7.8
Cc1sc2ncnc(Sc3ccccc3C(=O)O)c2c1C | -2.2 | 0.0 | 18.0 | -24.2* | nt | -21.4
C[C@H](CO)N1C[C@H](C)[C@@H](CN(C)CC2CC2)Oc2c(NC(=O)CCCCCC(=O)Nc3ccccc3N)cccc2C1=O | nt | -0.2 | 0.7 | -0.3 | nt | nt
COc1ccc2nc(-n3c(O)c(C4=c5ccccc5=NC4=O)[nH]c3=S)sc2c1 | -29.3 | -0.1 | -6.1 | -44.5* | 1.7 | 6.9
